Columns and labels:
[1] = test system: P388; assay: Antitumor activity against mouse P388 cells allografted in female CDF1 mouse assessed as disease cures by measuring 30-days host survival at 25 mg/kg, ip administered daily for 9 days as saline with Tween-80 solution starting 24 hrs after tumor inoculation relative to control; type: functional; settings: route intraperitoneal
In short: (§1)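 P388 ascitic cell inoculum given ip to CDF1 mice of the sex in each line. Nine daily ip doses in saline with Tween-80 as vehicle, starting 24 h after inoculation. Median survival time expressed as %T/C (>125 significant); "cure" defined as 30-day survival.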

[2] = test system: P388; assay: Antitumor activity against mouse P388 cells allografted in male CDF1 mouse assessed as change in body weight at 200 mg/kg, ip administered daily for 9 days as saline with Tween-80 solution starting 24 hrs after tumor inoculation; type: functional; settings: route intraperitoneal
In short: (§2)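 Ascitic fluid carrying P388 cells was inoculated ip. Compound was given ip in nine daily doses, starting 24 h after inoculation, in Klucel (hydroxypropylcellulose) suspension or in saline with Tween-80. Body-weight difference (treated minus control) was recorded on day 5. Survival was scored as %T/C of median survival time, and 30-day survival counted as cure.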

[3] = test system: P388; assay: Antitumor activity against mouse P388 cells allografted in male CDF1 mouse assessed as change in body weight at 50 mg/kg, ip administered daily for 9 days as saline with Tween-80 solution starting 24 hrs after tumor inoculation; type: functional; settings: route intraperitoneal; in short: as §2
[4] = test system: P388; assay: Antitumor activity against mouse P388 cells allografted in male CDF1 mouse assessed as disease cures by measuring 30-days host survival at 400 mg/kg, ip administered daily for 9 days as saline with Tween-80 solution starting 24 hrs after tumor inoculation relative to control; type: functional; settings: route intraperitoneal; in short: as §1
[5] = test system: Mus musculus; assay: Toxicity in male CDF1 mouse allografted with mouse P388 cells assessed as animal survival at 50 mg/kg, ip administered daily for 9 days as saline with Tween-80 solution starting 24 hrs after tumor inoculation; type: organism-based; parameters: dose 50 mg/kg, route intraperitoneal; settings: in vivo
In short: (§3)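 P-388 leukemia ascitic fluid implanted ip. Compound dosed ip in saline with Tween-80 vehicle, once daily for nine doses from 24 h after tumor inoculation. Acute toxicity scored as toxicity-day survivors per group. Survival was followed up to 30 days, with 30-day survival counted as "cure". Follows NCI screening protocols.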

[6] = test system: Mus musculus; assay: Toxicity in female CDF1 mouse allografted with mouse P388 cells assessed as animal survival at 100 mg/kg, ip administered daily for 9 days as saline with Tween-80 solution starting 24 hrs after tumor inoculation; type: organism-based; parameters: dose 100 mg/kg, route intraperitoneal; settings: in vivo; in short: as §3
[7] = test system: P388; assay: Antitumor activity against mouse P388 cells allografted in female CDF1 mouse assessed as change in body weight at 25 mg/kg, ip administered daily for 9 days as saline with Tween-80 solution starting 24 hrs after tumor inoculation; type: functional; settings: route intraperitoneal; in short: as §2
[8] = test system: P388; assay: Antitumor activity against mouse P388 cells allografted in male CDF1 mouse assessed as change in body weight at 25 mg/kg, ip administered daily for 9 days as saline with Tween-80 solution starting 24 hrs after tumor inoculation; type: functional; settings: route intraperitoneal; in short: as §2
[9] = test system: P388; assay: Antitumor activity against mouse P388 cells allografted in female CDF1 mouse assessed as change in body weight at 100 mg/kg, ip administered daily for 9 days as saline with Tween-80 solution starting 24 hrs after tumor inoculation; type: functional; settings: route intraperitoneal; in short: as §2
[10] = test system: P388; assay: Antitumor activity against mouse P388 cells allografted in female CDF1 mouse assessed as change in body weight at 50 mg/kg, ip administered daily for 9 days as saline with Tween-80 solution starting 24 hrs after tumor inoculation; type: functional; settings: route intraperitoneal; in short: as §2
[11] = test system: P388; assay: Antitumor activity against mouse P388 cells allografted in female CDF1 mouse assessed as disease cures by measuring 30-days host survival at 100 mg/kg, ip administered daily for 9 days as saline with Tween-80 solution starting 24 hrs after tumor inoculation relative to control; type: functional; settings: route intraperitoneal; in short: as §1
[12] = test system: P388; assay: Antitumor activity against mouse P388 cells allografted in female CDF1 mouse assessed as disease cures by measuring 30-days host survival at 50 mg/kg, ip administered daily for 9 days as saline with Tween-80 solution starting 24 hrs after tumor inoculation relative to control; type: functional; settings: route intraperitoneal; in short: as §1
[13] = test system: Mus musculus; assay: Toxicity in male CDF1 mouse allografted with mouse P388 cells assessed as animal survival at 100 mg/kg, ip administered daily for 9 days as saline with Tween-80 solution starting 24 hrs after tumor inoculation; type: organism-based; parameters: dose 100 mg/kg, route intraperitoneal; settings: in vivo; in short: as §3
[14] = test system: Mus musculus; assay: Toxicity in male CDF1 mouse allografted with mouse P388 cells assessed as animal survival at 200 mg/kg, ip administered daily for 9 days as saline with Tween-80 solution starting 24 hrs after tumor inoculation; type: organism-based; parameters: dose 200 mg/kg, route intraperitoneal; settings: in vivo; in short: as §3
[15] = test system: Mus musculus; assay: Toxicity in female CDF1 mouse allografted with mouse P388 cells assessed as animal survival at 50 mg/kg, ip administered daily for 9 days as saline with Tween-80 solution starting 24 hrs after tumor inoculation; type: organism-based; parameters: dose 50 mg/kg, route intraperitoneal; settings: in vivo; in short: as §3
[16] = test system: Mus musculus; assay: Toxicity in female CDF1 mouse allografted with mouse P388 cells assessed as animal survival at 25 mg/kg, ip administered daily for 9 days as saline with Tween-80 solution starting 24 hrs after tumor inoculation; type: organism-based; parameters: dose 25 mg/kg, route intraperitoneal; settings: in vivo; in short: as §3
[17] = test system: P388; assay: Antitumor activity against mouse P388 cells allografted in male CDF1 mouse assessed as disease cures by measuring 30-days host survival at 200 mg/kg, ip administered daily for 9 days as saline with Tween-80 solution starting 24 hrs after tumor inoculation relative to control; type: functional; settings: route intraperitoneal; in short: as §1
[18] = test system: Mus musculus; assay: Toxicity in male CDF1 mouse allografted with mouse P388 cells assessed as animal survival at 25 mg/kg, ip administered daily for 9 days as saline with Tween-80 solution starting 24 hrs after tumor inoculation; type: organism-based; parameters: dose 25 mg/kg, route intraperitoneal; settings: in vivo; in short: as §3
[19] = test system: P388; assay: Antitumor activity against mouse P388 cells allografted in male CDF1 mouse assessed as disease cures by measuring 30-days host survival at 100 mg/kg, ip administered daily for 9 days as saline with Tween-80 solution starting 24 hrs after tumor inoculation relative to control; type: functional; settings: route intraperitoneal; in short: as §1
[20] = test system: P388; assay: Antitumor activity against mouse P388 cells allografted in male CDF1 mouse assessed as disease cures by measuring 30-days host survival at 25 mg/kg, ip administered daily for 9 days as saline with Tween-80 solution starting 24 hrs after tumor inoculation relative to control; type: functional; settings: route intraperitoneal; in short: as §1
[21] = test system: Mus musculus; assay: Toxicity in male CDF1 mouse allografted with mouse P388 cells assessed as animal survival at 400 mg/kg, ip administered daily for 9 days as saline with Tween-80 solution starting 24 hrs after tumor inoculation; type: organism-based; parameters: dose 400 mg/kg, route intraperitoneal; settings: in vivo; in short: as §3
[22] = test system: P388; assay: Antitumor activity against mouse P388 cells allografted in male CDF1 mouse assessed as change in body weight at 400 mg/kg, ip administered daily for 9 days as saline with Tween-80 solution starting 24 hrs after tumor inoculation; type: functional; settings: route intraperitoneal; in short: as §2
[23] = test system: P388; assay: Antitumor activity against mouse P388 cells allografted in male CDF1 mouse assessed as change in body weight at 100 mg/kg, ip administered daily for 9 days as saline with Tween-80 solution starting 24 hrs after tumor inoculation; type: functional; settings: route intraperitoneal; in short: as §2
[24] = test system: P388; assay: Antitumor activity against mouse P388 cells allografted in male CDF1 mouse assessed as disease cures by measuring 30-days host survival at 50 mg/kg, ip administered daily for 9 days as saline with Tween-80 solution starting 24 hrs after tumor inoculation relative to control; type: functional; settings: route intraperitoneal; in short: as §1

`O=C(NC1CCCCC1)OCc1c(COC(=O)NC2CCCCC2)c(-c2ccc(Cl)c(Cl)c2)n2c1CCC2` was tested. Which T/C [1] did it give?
Its T/C is 168%.

What about the Activity [2] of the same compound?
The Activity was -2.8 g.

And the Activity [3]?
The Activity was -0.6 g.

What about the T/C [4] of the same compound?
The T/C was 79%.

And the Activity [5]?
Its Activity is “Non-toxic”.

What about the Activity [6] of the same compound?
The Activity was “Non-toxic”.

And the Activity [7]?
The Activity was -1.1 g.

What about the Activity [8] of the same compound?
The Activity was -0.6 g.

And the Activity [9]?
The Activity was -2.5 g.

And the Activity [10]?
Its Activity is -2 g.

What about the T/C [11] of the same compound?
The T/C was 212%.

What about the T/C [12] of the same compound?
The T/C was 174%.

What about the Activity [13] of the same compound?
Its Activity is “Non-toxic”.

What about the Activity [14] of the same compound?
The Activity was “Non-toxic”.

What about the Activity [15] of the same compound?
Its Activity is “Non-toxic”.

And the Activity [16]?
Its Activity is “Non-toxic”.

And the T/C [17]?
The T/C was 91%.

And the Activity [18]?
The Activity was “Non-toxic”.

And the T/C [19]?
Its T/C is 187%.

What about the T/C [20] of the same compound?
The T/C was 150%.

And the Activity [21]?
The Activity was “Non-toxic”.

And the Activity [22]?
The Activity was -4 g.

What about the Activity [23] of the same compound?
The Activity was -1.2 g.

And the T/C [24]?
Its T/C is 166%.
